Assay results: ChEMBL document CHEMBL3272325, “Structure-activity relationships of dimeric Catharanthus alkaloids. 1. Deacetylvinblastine amide (vindesine) sulfate” (J Med Chem, 1978)

Tests used:
[1] = tested on: B16; assay: Antitumor activity against mouse B16 cells allografted in C57Bl/6 mouse assessed as increase in life span at 0.9 mg/kg/day, ip administered on day 1, 5 and 9 measured for 61 days relative to control; assay type: functional; conditions: route intraperitoneal
Method in brief: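 C57BL/6 mice implanted ip with 0.5 mL of B16 melanoma brei. Alkaloid sulfate salts given ip on days 1, 5, 9 or on days 5, 9, 13. Percent increase in life span measured against controls; experiment ended at 61 days.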

[2] = tested on: B16; assay: Antitumor activity against mouse B16 cells allografted in B6D2F1 mouse assessed as mean survival time at 1.08 mg/kg/day, ip administered on day 1, 5 and 9 (reference value: 20.0 days); assay type: functional; conditions: route intraperitoneal
Method in brief: (§1)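 Male B6D2F1 mice implanted ip on day 0 with 0.25 mL of a 20% (w/v) B16 melanoma brei. Alkaloid sulfate salts given ip on days 1, 5, 9 or on days 5, 9, 13, groups of 10, against 30 untreated controls. Read-outs: median survival time with range of individual deaths, and percent increase in life span, with survivors counted on day 56.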

[3] = tested on: B16; assay: Antitumor activity against mouse B16 cells allografted in B6D2F1 mouse assessed as mean survival time at 1.08 mg/kg/day, ip administered on day 5, 9 and 13 (reference value: 20.0 days); assay type: functional; conditions: route intraperitoneal; method in brief: as §1
[4] = tested on: B16; assay: Antitumor activity against mouse B16 cells allografted in B6D2F1 mouse assessed as increase in life span at 0.648 mg/kg/day, ip administered on day 1, 5 and 9 measured for 56 days relative to untreated control; assay type: functional; conditions: route intraperitoneal; method in brief: as §1
[5] = Acute toxicity in rat; assay type: organism-based; conditions: in vivo
[6] = tested on: B16; assay: Antitumor activity against mouse B16 cells allografted in B6D2F1 mouse assessed as increase in life span at 3 mg/kg/day, ip administered on day 5, 9 and 13 measured for 56 days relative to untreated control; assay type: functional; conditions: route intraperitoneal; method in brief: as §1
[7] = tested on: P388; assay: Antitumor activity against mouse P388 cells allografted in mouse assessed as increase in life span at 4 mg/kg/day, ip after 1 day; assay type: functional; conditions: 24 h, route intraperitoneal
Method in brief: (§2)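 P388 ascites implanted ip in mice, 10 animals per group. Sulfate salts given ip either daily on days 1-9 or as a single dose on day 1. Median life span was calculated using all deaths and survivors. Percent increase in life span was taken over untreated controls. The highest nontoxic dose was noted.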

[8] = tested on: B16; assay: Antitumor activity against mouse B16 cells allografted in B6D2F1 mouse assessed as mean survival time at 0.648 mg/kg/day, ip administered on day 1, 5 and 9 (reference value: 20.0 days); assay type: functional; conditions: route intraperitoneal; method in brief: as §1
[9] = Antitumor activity against mouse P1534(J) cells allografted in mouse assessed as tumor growth inhibition at 0.2 mg/kg/day, ip administered from day 1 to day 9 relative to unreated control; assay type: functional; conditions: P1534J, route intraperitoneal, read-out: TGI
Method in brief: (§3)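 P1534(J) leukemia implanted subcutaneously in mice. Sulfate salts given ip daily on days 1-9. Read-out was percent inhibition of tumor growth relative to untreated controls. The highest nontoxic dose was recorded.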

[10] = tested on: P388; assay: Antitumor activity against mouse P388 cells allografted in mouse assessed as increase in life span at 0.10 mg/kg/day, ip administered from day 1 to day 9 relative to untreated control; assay type: functional; conditions: route intraperitoneal; method in brief: as §2
[11] = tested on: Rhesus monkey; assay: Neurotoxicity in iv dosed monkey assessed as peripheral neuropathy; assay type: toxicity, organism-based, Macaca mulatta; conditions: in vivo
[12] = tested on: P388; assay: Antitumor activity against mouse P388 cells allografted in mouse assessed as increase in life span at 2.7 mg/kg/day, ip after 1 day; assay type: functional; conditions: 24 h, route intraperitoneal; method in brief: as §2
[13] = tested on: B16; assay: Antitumor activity against mouse B16 cells allografted in B6D2F1 mouse assessed as increase in life span at 3 mg/kg/day, ip administered on day 1, 5 and 9 measured for 56 days relative to untreated control; assay type: functional; conditions: route intraperitoneal; method in brief: as §1
[14] = tested on: B16; assay: Antitumor activity against mouse B16 cells allografted in B6D2F1 mouse assessed as mean survival time at 1.8 mg/kg/day, ip administered on day 5, 9 and 13 (reference value: 20.0 days); assay type: functional; conditions: route intraperitoneal; method in brief: as §1
[15] = tested on: P388; assay: Antitumor activity against mouse P388 cells allografted in mouse assessed as increase in life span at 13.5 mg/kg/day, ip after 1 day; assay type: functional; conditions: 24 h, route intraperitoneal
[16] = Toxicity in ip dosed mouse allografted with mouse P1534(J) cells administered from day 1 to day 9; assay type: organism-based; conditions: in vivo, read-out: MNTD; method in brief: as §3
[17] = Toxicity in ip dosed mouse allografted with mouse p388 cells administered from day 1 to day 9; assay type: organism-based; conditions: in vivo, read-out: MNTD; method in brief: as §2
[18] = tested on: B16; assay: Antitumor activity against mouse B16 cells allografted in B6D2F1 mouse assessed as increase in life span at 0.648 mg/kg/day, ip administered on day 5, 9 and 13 measured for 56 days relative to untreated control; assay type: functional; conditions: route intraperitoneal; method in brief: as §1
[19] = tested on: B16; assay: Antitumor activity against mouse B16 cells allografted in B6D2F1 mouse assessed as mean survival time at 0.648 mg/kg/day, ip administered on day 5, 9 and 13 (reference value: 20.0 days); assay type: functional; conditions: route intraperitoneal; method in brief: as §1
[20] = tested on: P388; assay: Antitumor activity against mouse P388 cells allografted in mouse assessed as increase in life span at 0.4 mg/kg/day, ip administered from day 1 to day 9 relative to untreated control; assay type: functional; conditions: route intraperitoneal; method in brief: as §2

`CC[C@]1(O)C[C@@H]2CN(CCc3c([nH]c4ccccc34)[C@@](C(=O)OC)(c3cc4c(cc3OC)N(C)[C@H]3[C@@](O)(C(N)=O)[C@H](O)[C@]5(CC)C=CCN6CC[C@]43[C@@H]65)C2)C1.O=S(=O)(O)O` [VINDESINE SULFATE] gave an ILS at 0.9 mg/kg/day [1] of 60%, an MST [2] of 42 days and an MST [3] of 31.5 days. The ILS at 0.648 mg/kg/day [4] was 75%, the LD50 [5] was 2 mg/kg and the ILS at 3 mg/kg/day [6] was 48%. The ILS at 4 mg/kg/day [7] was 77%, the MST [8] was 35 days and the inhibition in vivo at 0.2 mg/kg/day [9] was 74%. The ILS at 0.1 mg/kg/day [10] was 109%, the Activity [11] was “Non-toxic” and the ILS at 2.7 mg/kg/day [12] was 95%. The ILS at 3 mg/kg/day [13] was 138%, the MST [14] was 39 days and the ILS at 13.5 mg/kg/day [15] was 231%. For the same compound, the MTD [16] was 0.25 mg/kg/day, the MTD [17] was 0.9 mg/kg/day and the ILS at 0.648 mg/kg/day [18] was 35%. For the same compound, the MST [19] was 27 days and the ILS at 0.4 mg/kg/day [20] was 172%.
